According to article PMC7383886 (Diabetes, Obesity & Metabolism, 2020):

Assays:
[1] = system: patients with type 2 diabetes inadequately controlled on metformin; test: Anti-efpeglenatide antibodies, enzyme-linked immunosorbent assay; format: in vivo, human; details: log 2-expressed titre of at least 2
Procedure, shortened: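 Anti-drug antibodies in patient blood samples were detected by ELISA with an absorbance plate read-out, validated at a central laboratory. Treatment-emergent antibodies were evaluated in the safety set of patients on double-blind sc dosing with background metformin.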

[2] = system: patients with type 2 diabetes inadequately controlled on metformin; test: Vital signs, LIBERATE 204; format: in vivo, human; details: any post-baseline time point from week 2 to week 17 or at follow-up (week 23)
[3] = system: patients with type 2 diabetes inadequately controlled on metformin; test: Treatment-emergent adverse events and hypoglycaemia, LIBERATE 204; format: in vivo, human
Procedure, shortened: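 Safety set comprised all patients receiving any study drug, grouped by treatment actually received; analysed descriptively. TEAEs were adverse events starting or worsening on or after the first dose. Hypoglycaemia AEs required confirmed blood glucose <3.9 mmol/L (<70 mg/dL), coded by MedDRA 16.1. Injection-site reactions and symptomatic hypoglycaemic episodes came from patient diaries. Dosing was double-blind sc on background metformin.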

[4] = system: patients with type 2 diabetes inadequately controlled on metformin; test: Body weight, LIBERATE 204; format: in vivo, human; details: mean (SD)
Procedure, shortened: (§1)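 Adults 18–<75 y with T2D on stable metformin (≥1500 mg/d or maximum tolerated dose) had HbA1c 53–86 mmol/mol and BMI <40. They received double-blind sc test compound or placebo (0.53 mL prefilled syringe): 4 mg weekly on days 1, 8, 15 and 22, 8 mg on day 29, then the assigned dose on days 57 and 85. Measured at baseline and week 17 in the full analysis set; change analysed by MMRM (LS means, 95.1% CIs).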

[5] = system: patients with T2D who were drug-naïve or on metformin; details: 4 mg once weekly; 12 weeks; EXCEED; cited from earlier work
[6] = system: patients with type 2 diabetes inadequately controlled on metformin; test: HbA1c, phase 2 trial LIBERATE 204; format: in vivo, human
Procedure, shortened: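 HbA1c was assessed at week 17, after 16 weeks of double-blind sc treatment on background metformin. Dosing was 4 mg weekly for 4 weeks, 8 mg on day 29, then the assigned dose every 28 days; placebo was matched. The proportion reaching HbA1c <53 mmol/mol (<7%) was compared with placebo by Fisher's exact test in the full analysis set.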

[7] = system: patients with type 2 diabetes inadequately controlled on metformin; test: Fasting plasma glucose; format: in vivo, human; details: mean (SD)
Procedure, shortened: as §1

[8] = system: patients with type 2 diabetes inadequately controlled on metformin; test: Neutralizing antibodies, cell-based cAMP-Glo assay; format: in vivo, human; details: any patient at any time
Procedure, shortened: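 Neutralizing activity of anti-drug antibodies in patient samples was tested in a cell-based assay. Antibody-mediated inhibition of intracellular cAMP was read by cAMP-Glo luminescence; the assay was validated at a central laboratory. Patients received double-blind sc test compound or placebo.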

[9] = system: patients with type 2 diabetes inadequately controlled on metformin; test: Seven-point glucose profile; format: in vivo, human; details: full analysis set n = 52, mean (SD)
Procedure, shortened: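 Patients self-measured glucose with a provided glucometer for a seven-point profile: 90 min pre- and postprandial readings plus bedtime, recorded in a diary. Mean daily glucose was derived from this profile. Dosing was double-blind sc, with metformin continued: 4 mg weekly ×4, 8 mg on day 29, then the assigned monthly dose on days 57 and 85. Full analysis set; change to week 17 analysed by MMRM with 95.1% CIs.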

[10] = 8 mg once monthly sc, safety set n = 52
[11] = 12 mg once monthly sc, safety set n = 52
[12] = 16 mg once monthly sc, safety set n = 53
[13] = overall (8, 12 and 16 mg once monthly sc), safety set n = 157
[14] = 8 mg once monthly sc, full analysis set n = 52
[15] = 12 mg once monthly sc, full analysis set n = 52
[16] = 16 mg once monthly sc, full analysis set n = 52
[17] = overall (8, 12 and 16 mg once monthly sc), full analysis set n = 156

For efpeglenatide, the “Antibody formation: Treatment-emergent (titre ≥2)” value (from here on “Antibody formation”) [1, 10] was 5 (9.6) n (%), the “Antibody formation” value [1, 11] was 6 (11.5) n (%) and the “Antibody formation” value [1, 12] was 4 (7.5) n (%). For the same substance, the “Mean changes from baseline in heart rate, temperature, systolic blood pressure or diastolic blood pressure” value [2] was “no meaningful mean changes”, the “Any TEAE” value [3, 10] was 43 (82.7) n (%) and the “Any TEAE leading to discontinuation” value [3, 10] was 6 (11.5) n (%). The Injection-site reaction [3, 10] was 4 (7.7) n (%), the “SAEs: Any” value [3, 10] was 0 (0.0) n (%) and the “SAEs: GI disorders” value [3, 10] was 0 (0.0) n (%). For the same substance, the “SAEs: Injury, poisoning and procedural complications” value (“SAEs: Injury” for short) [3, 10] was 0 (0.0) n (%), the “SAEs: Neoplasms: benign, malignant and unspecified” value (“SAEs: Neoplasms: benign” below) [3, 10] was 0 (0.0) n (%) and the “SAEs: Nervous system disorders” value [3, 10] was 0 (0.0) n (%). For the same substance, the “SAEs: Psychiatric disorders” value [3, 10] was 0 (0.0) n (%), the “TEAE: Diarrhoea” value [3, 10] was 9 (17.3) n (%) and the “TEAE: GI disorders” value [3, 10] was 26 (50.0) n (%). The “TEAE: Nausea” value [3, 10] was 14 (26.9) n (%), the “TEAE: Vomiting” value [3, 10] was 8 (15.4) n (%) and the “Any TEAE” value [3, 11] was 43 (82.7) n (%). For the same substance, the “Any TEAE leading to discontinuation” value [3, 11] was 7 (13.5) n (%), the Injection-site reaction [3, 11] was 4 (7.7) n (%) and the “SAEs: Any” value [3, 11] was 5 (9.6) n (%). For the same substance, the “SAEs: GI disorders” value [3, 11] was 1 (1.9) n (%), the “SAEs: Injury” value [3, 11] was 1 (1.9) n (%) and the “SAEs: Neoplasms: benign” value [3, 11] was 1 (1.9) n (%). For the same substance, the “SAEs: Nervous system disorders” value [3, 11] was 1 (1.9) n (%), the “SAEs: Psychiatric disorders” value [3, 11] was 1 (1.9) n (%) and the “TEAE: Diarrhoea” value [3, 11] was 8 (15.4) n (%). For the same substance, the “TEAE: GI disorders” value [3, 11] was 29 (55.8) n (%), the “TEAE: Nausea” value [3, 11] was 24 (46.2) n (%) and the “TEAE: Vomiting” value [3, 11] was 13 (25.0) n (%). The “Any TEAE” value [3, 12] was 43 (81.1) n (%), the “Any TEAE leading to discontinuation” value [3, 12] was 8 (15.1) n (%) and the Injection-site reaction [3, 12] was 2 (3.8) n (%). For the same substance, the “SAEs: Any” value [3, 12] was 3 (5.7) n (%), the “SAEs: GI disorders” value [3, 12] was 0 (0.0) n (%) and the “SAEs: Injury” value [3, 12] was 1 (1.9) n (%). For the same substance, the “SAEs: Neoplasms: benign” value [3, 12] was 1 (1.9) n (%), the “SAEs: Nervous system disorders” value [3, 12] was 1 (1.9) n (%) and the “SAEs: Psychiatric disorders” value [3, 12] was 0 (0.0) n (%). The “TEAE: Diarrhoea” value [3, 12] was 11 (20.8) n (%), the “TEAE: GI disorders” value [3, 12] was 31 (58.5) n (%) and the “TEAE: Nausea” value [3, 12] was 23 (43.4) n (%). For the same substance, the “TEAE: Vomiting” value [3, 12] was 17 (32.1) n (%), the “Hypoglycaemia TEAEs (blood glucose ≤3.9 mmol/L [≤70 mg/dL])” value ([3]; any group) was “No hypoglycaemia TEAEs” and the “AEs of acute or chronic pancreatitis” value ([3]; during the study) was “No AEs of acute or chronic pancreatitis were reported”. For the same substance, the Deaths ([3]; during the study) was “No deaths”, the “Any TEAE” value [3, 13] was 129 (82.2) n (%) and the “Any TEAE leading to discontinuation” value [3, 13] was 21 (13.4) n (%). For the same substance, the Injection-site reaction [3, 13] was 10 (6.4) n (%), the “SAEs: Any” value [3, 13] was 8 (5.1) n (%) and the “SAEs: GI disorders” value [3, 13] was 1 (0.6) n (%). For the same substance, the “SAEs: Injury” value [3, 13] was 2 (1.3) n (%), the “SAEs: Neoplasms: benign” value [3, 13] was 2 (1.3) n (%) and the “SAEs: Nervous system disorders” value [3, 13] was 2 (1.3) n (%). The “SAEs: Psychiatric disorders” value [3, 13] was 1 (0.6) n (%), the “TEAE: Diarrhoea” value [3, 13] was 28 (17.8) n (%) and the “TEAE: GI disorders” value [3, 13] was 86 (54.8) n (%). For the same substance, the “TEAE: Nausea” value [3, 13] was 61 (38.9) n (%), the “TEAE: Vomiting” value [3, 13] was 38 (24.2) n (%) and the “Body weight at Week 17” value [4, 14] was 89.98 (18.12) kg. For the same substance, the “Body weight at Week 17” value [4, 15] was 91.87 (15.31) kg, the “Body weight at Week 17” value [4, 16] was 85.72 (15.58) kg and the “Body weight at Week 17” value [4, 17] was 89.26 (16.49) kg. For the same substance, the “HbA1c reduction from baseline compared with once-daily liraglutide” value [5] was “non‐inferior”, the “Patients with HbA1c <53 mmol/mol (7%) at Week 17” value [6, 14] was 26 (50.0) n (%) and the “Patients with HbA1c <53 mmol/mol (7%) at Week 17” value [6, 15] was 26 (50.0) n (%). The “Patients with HbA1c <53 mmol/mol (7%) at Week 17” value [6, 16] was 24 (46.2) n (%), the “Patients with HbA1c <53 mmol/mol (7%) at Week 17” value [6, 17] was 76 (48.7) n (%) and the “FPG at Week 17” value [7, 14] was 7.86 (2.28) mmol/L. For the same substance, the “FPG at Week 17” value [7, 15] was 8.09 (2.28) mmol/L, the “FPG at Week 17” value [7, 16] was 7.76 (1.93) mmol/L and the “FPG at Week 17” value [7, 17] was 7.90 (2.16) mmol/L. For the same substance, the Neutralizing antibodies [8] was “no neutralizing antibodies were detected”, the “Mean daily glucose at Week 17” value ([9]; 8 mg once monthly sc) was 8.76 (2.13) mmol/L and the “Mean daily glucose at Week 17” value ([9]; 12 mg once monthly sc) was 8.89 (2.50) mmol/L. For the same substance, the “Mean daily glucose at Week 17” value ([9]; 16 mg once monthly sc) was 8.49 (1.43) mmol/L.
